We go through three compounds from ChEMBL document CHEMBL3526054, “Substituted imidazole of 5-fluoro-2-[4-[(2-phenyl-1H-imidazol-5-yl)methyl]-1-piperazinyl]pyrimidine Inactivates cytochrome P450 2D6 by protein adduction” (Drug Metab Dispos, 2011).

In data set [1] the target is T1, Cytochrome P450 2D6 (Homo sapiens, UniProt P10635). The data set can be described thus: Partition ratio of […] assessed as number of molecules of compound metabolized per molecule of inactivated enzyme after 60 mins by HPLC analysis. The settings on record: recombinant enzyme, 1 h. It is filed as ADME.
The target in a further data set is Cytochrome P450 2C9 (Homo sapiens, UniProt P11712). Description: Drug metabolism assessed as CYP2C9 (unknown origin)-mediated retention time of metabolite by LC-MS/MS analysis in presence of NADPH. It is filed as ADME.
For data set [2], the target named is T1, Cytochrome P450 2D6. Description: Drug metabolism assessed as human CYP2D6 with P450 reductase-mediated retention time of metabolite by LC-MS/MS analysis in presence of NADPH. It is filed as ADME.
Data set [3] deals with T1, Cytochrome P450 2D6. Description: Inhibition of CYP2D6 (unknown origin). In kind it is ADME.
Data set [4] deals with T1, Cytochrome P450 2D6. The data set can be described thus: Covalent binding affinity to human CYP2D6 with P450 reductase assessed per nmol of enzyme after 60 mins by protein precipitation and scintillation counting analysis in presence of NADPH. The settings on record: 1 h.
The target of data set [5] is T1, Cytochrome P450 2D6. The data set can be described thus: Binding affinity to recombinant human CYP2D6 expressed in Escherichia coli co-expressing P450 reductase by spectral analysis. It is filed as ADME. The following applies: read-out: Ks. In outline:
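Purified recombinant CYP2D6 (from E. coli), 1 μM in 100 mM potassium phosphate pH 7.4, split between two cuvettes at room temperature. Ligand (0.05–16 μM, in water) titrated into the sample cuvette, solvent into the reference. Difference spectra recorded 350–500 nm. ΔA430–395 plotted against concentration. Ks obtained by nonlinear fit to the quadratic tight-binding equation.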

In data set [6] the target is T2, CYP2D6 (Homo sapiens, UniProt P10635). Description: Inhibition of catalytic activity of recombinant human CYP2D6 expressed in Escherichia coli co-expressing P450 reductase assessed as loss of ability to bind CO at 16 uM after <15 mins by […] in presence of NADPH. It is filed as ADME. In outline:
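Purified CYP2D6 (1 μM) reconstituted with 2 μM P450 reductase, 30 μM dilauroyl-PC, catalase and SOD in 100 mM KPi pH 7.4, with 16 μM compound and an NADPH-generating system. Incubated up to 25 min. Controls lacked compound or NADPH system. Quenched with detergent buffer. Reduced-CO difference spectrum read 400–500 nm; P450 from A450–A475 (91 mM⁻¹cm⁻¹), expressed relative to time 0.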

Data set [7] has as its target T2, CYP2D6. Description: (§1) Inhibition of catalytic activity of recombinant human CYP2D6 expressed in Escherichia coli co-expressing P450 reductase assessed as hydroxybufuralol activity at 16 uM after <15 mins by HPLC analysis in presence of NADPH. In kind it is ADME. The settings on record: probe bufuralol (hydroxybufuralol formation).
A further data set addresses Cytochrome P450 2C19 (Homo sapiens, UniProt P33261). The data set can be described thus: Drug metabolism assessed as CYP2C19 (unknown origin)-mediated retention time of metabolite by LC-MS/MS analysis in presence of NADPH. In kind it is ADME.
In data set [8] the target is T2, CYP2D6. Description: Inhibition of catalytic activity of recombinant human CYP2D6 expressed in Escherichia coli co-expressing P450 reductase assessed as loss of native heme in hemochrome at 16 uM after <15 mins by hemochrome assay in presence of NADPH. In kind it is ADME. In outline: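 Purified CYP2D6 (1 μM) with 2 μM reductase, 30 μM dilauroyl-PC, catalase, SOD and 16 μM compound in 100 mM KPi pH 7.4, incubated 0–40 min with an NADPH-generating system. Controls lacked compound or NADPH system. Quenched in detergent buffer, then pyridine (22%) and NaOH (0.01 N, final) added. Dithionite-reduced spectrum 520–620 nm; heme from A557–A575 (32.4 mM⁻¹cm⁻¹), relative to time 0.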

Data set [9] deals with T1, Cytochrome P450 2D6. The data set can be described thus: Covalent binding affinity to human CYP2D6 with P450 reductase assessed per nmol of enzyme after 60 mins by protein precipitation and scintillation counting analysis in absence of NADPH. The settings on record: 1 h.
In data set [10] the target is T2, CYP2D6. Description: Inhibition of catalytic activity of […] assessed as loss of native heme in hemochrome at 16 uM after <15 mins by HPLC analysis in presence of NADPH. It is filed as ADME.
Data set [11] concerns the target T1, Cytochrome P450 2D6. The data set is described as §1. In kind it is ADME. The settings on record: recombinant enzyme, 0.25 h, 16 µM.

In general, Ki refers to a measure of affinity in units of concentration, obtained from inhibition or displacement. Read a high Ki as lower affinity. What is called inhibition is the relative decrease from the control value, in per cent.

T2 sequence (P10635 whole entry): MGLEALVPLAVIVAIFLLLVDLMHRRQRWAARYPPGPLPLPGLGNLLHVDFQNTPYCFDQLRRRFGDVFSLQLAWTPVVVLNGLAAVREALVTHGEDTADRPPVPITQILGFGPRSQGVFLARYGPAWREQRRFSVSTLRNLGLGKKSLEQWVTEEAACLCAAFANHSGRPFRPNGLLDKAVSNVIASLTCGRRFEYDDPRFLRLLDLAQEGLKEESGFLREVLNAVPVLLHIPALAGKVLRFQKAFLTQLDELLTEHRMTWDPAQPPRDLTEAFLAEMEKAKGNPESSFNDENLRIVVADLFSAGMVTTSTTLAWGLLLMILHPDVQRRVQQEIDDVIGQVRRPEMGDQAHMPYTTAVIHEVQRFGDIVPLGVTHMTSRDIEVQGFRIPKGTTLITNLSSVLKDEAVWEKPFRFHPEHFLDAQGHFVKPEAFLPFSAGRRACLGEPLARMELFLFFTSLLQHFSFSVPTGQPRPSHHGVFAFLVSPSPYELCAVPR
T1 sequence (P10635 whole entry): as above
Cytochrome P450 2C9, sequence (P11712 whole entry): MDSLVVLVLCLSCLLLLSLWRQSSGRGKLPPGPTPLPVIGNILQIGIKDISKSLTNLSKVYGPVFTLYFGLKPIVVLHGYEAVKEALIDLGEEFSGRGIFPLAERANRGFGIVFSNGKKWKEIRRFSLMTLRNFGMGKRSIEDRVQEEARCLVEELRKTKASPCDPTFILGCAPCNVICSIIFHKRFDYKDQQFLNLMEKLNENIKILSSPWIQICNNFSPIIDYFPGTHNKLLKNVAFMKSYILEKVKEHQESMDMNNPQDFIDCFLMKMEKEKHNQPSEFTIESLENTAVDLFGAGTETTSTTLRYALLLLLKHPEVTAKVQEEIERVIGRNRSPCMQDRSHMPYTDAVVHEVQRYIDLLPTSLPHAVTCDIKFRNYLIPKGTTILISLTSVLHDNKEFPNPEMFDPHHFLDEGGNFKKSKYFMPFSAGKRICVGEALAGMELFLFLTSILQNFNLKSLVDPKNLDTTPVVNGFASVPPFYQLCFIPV
Cytochrome P450 2C19, sequence (P33261 whole entry): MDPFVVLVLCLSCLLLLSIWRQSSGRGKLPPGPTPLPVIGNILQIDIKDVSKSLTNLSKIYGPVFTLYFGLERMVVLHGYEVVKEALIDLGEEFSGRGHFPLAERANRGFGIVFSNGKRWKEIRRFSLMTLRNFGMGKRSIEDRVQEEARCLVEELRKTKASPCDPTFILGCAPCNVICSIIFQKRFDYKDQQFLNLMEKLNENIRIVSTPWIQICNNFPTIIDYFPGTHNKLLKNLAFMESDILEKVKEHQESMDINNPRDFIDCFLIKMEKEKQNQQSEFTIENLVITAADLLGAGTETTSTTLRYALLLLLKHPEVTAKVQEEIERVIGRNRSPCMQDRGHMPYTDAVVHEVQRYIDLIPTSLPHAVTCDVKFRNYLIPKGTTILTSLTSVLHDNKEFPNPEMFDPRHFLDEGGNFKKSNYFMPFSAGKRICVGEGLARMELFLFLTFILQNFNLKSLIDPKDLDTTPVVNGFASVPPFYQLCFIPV

With `CCc1nc(C)c(CN2CCN(c3cc(C(F)(F)F)ccn3)CC2)[nH]1`, the Ratio on Cytochrome P450 2D6 [1] is 99.

For `Fc1cnc(N2CCN(Cc3cnc(-c4ccccc4)[nH]3)CC2)nc1`, the Retention_time on Cytochrome P450 2C9, at Cytochrome P450 2D6 [2] and at Cytochrome P450 2C19 was 17 min in each case. At Cytochrome P450 2D6 [3], this compound gave a Ki of 0.55 µM. In addition, the PB stood at 3.15 nmol at Cytochrome P450 2D6 [4] and 1.95 nmol at Cytochrome P450 2D6 [9]. In addition, the Kd at Cytochrome P450 2D6 [5] came to 0.39 µM. The inhibition at 0.25 h, 16 µM turned out to be 25% at CYP2D6 [6], 90% at CYP2D6 [7], 15% at CYP2D6 [8] and 25% on CYP2D6 [10]. Besides, on Cytochrome P450 2D6 [1], the Ratio stood at 3.

In the case of `COc1ccc2c(c1)[C@]13CCCC[C@@H]1[C@H](C2)N(C)CC3` [DEXTROMETHORPHAN], the “inhibition (INH)” value at Cytochrome P450 2D6 [11] is reported as “Active”.
